According to ChEMBL document CHEMBL4425098, “Thiolactomycin-Based Inhibitors of Bacterial β-Ketoacyl-ACP Synthases with in Vivo Activity” (J Med Chem, 2016):
Values after ≈ are worked out from the molar mass of the structure shown. Active and inactive are the calls of the source. The rule behind the calls is not given here.

Key:
[1] = test system: Mycobacterium tuberculosis; assay: Antibacterial activity against Mycobacterium tuberculosis H37Rv after 6 days by Alamar blue dye-based colorimetric assay; type: functional; conditions: 144 h
How it was run: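 M. tuberculosis H37Rv grown to early-mid log phase in Middlebrook 7H9 with 10% OADC and 0.05% Tween 80, added to 1:2 serial compound dilutions, and grown for 6 days at 37°C. Alamar blue then added for a further 24 h. MIC taken as the concentration preventing visible growth and Alamar blue reduction in all replicates.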

Francisella tularensis = assay: Antibacterial activity against Francisella tularensis LVS after 18 to 24 hrs by Alamar blue dye-based colorimetric assay; type: functional
Staphylococcus aureus [2] = assay: Antibacterial activity against methicillin-sensitive Staphylococcus aureus RN4220 after 18 to 24 hrs by Alamar blue dye-based colorimetric assay; type: functional
How it was run: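 Two-fold serial dilutions from 512 down to 0.25 μg/mL in CAMHB (microbroth dilution); incubated 37 °C for 18–24 h, then Alamar Blue added for a further 4 h. Absorbance read at 570 and 600 nm; percent growth reduction plotted against concentration, MIC90 from non-linear regression; growth and MICs confirmed by optical density.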

Staphylococcus aureus [3] = assay: Antibacterial activity against methicillin-resistant Staphylococcus aureus BAA 1762 after 18 to 24 hrs by Alamar blue dye-based colorimetric assay; type: functional
Yersinia pestis = assay: Antibacterial activity against Yersinia pestis A1122 after 18 to 24 hrs by Alamar blue dye-based colorimetric assay; type: functional
[4] = target: T1, 3-oxoacyl-[acyl-carrier-protein] synthase 2 (Staphylococcus aureus, UniProt Q5TKS0); assay: Binding affinity to Staphylococcus aureus wild type FabF expressed in Escherichia coli BL21 (DE3) PlysS cells by intrinsic tryptophan fluorescence quenching-based fluorimetric method
T1 sequence (Q5TKS0 whole entry): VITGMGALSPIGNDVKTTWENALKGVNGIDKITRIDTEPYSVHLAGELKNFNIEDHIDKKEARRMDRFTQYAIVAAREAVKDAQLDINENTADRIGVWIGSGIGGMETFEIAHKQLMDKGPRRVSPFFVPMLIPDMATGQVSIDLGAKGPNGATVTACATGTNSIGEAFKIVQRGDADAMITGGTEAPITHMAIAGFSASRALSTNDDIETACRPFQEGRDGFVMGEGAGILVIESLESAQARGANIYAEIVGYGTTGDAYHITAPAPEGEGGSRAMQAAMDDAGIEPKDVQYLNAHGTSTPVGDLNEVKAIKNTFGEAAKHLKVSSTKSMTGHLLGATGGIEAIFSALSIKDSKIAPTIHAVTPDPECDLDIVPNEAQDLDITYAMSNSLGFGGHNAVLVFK

[5] = test system: Burkholderia pseudomallei; assay: Antibacterial activity against Burkholderia pseudomallei after 18 to 24 hrs by Alamar blue dye-based colorimetric assay; type: functional
Klebsiella pneumoniae [6] = assay: Antibacterial activity against Klebsiella pneumoniae KPC2ST258 after 18 to 24 hrs by Alamar blue dye-based colorimetric assay; type: functional, organism-based
Klebsiella pneumoniae [7] = assay: Antibacterial activity against Klebsiella pneumoniae KPC2ST258 infected in Swiss Webster mouse assessed as survival time at 100 mg/kg, sc administered 1, 12 and 24 hrs post infection measured every 12 hrs for 7 days; type: functional
How it was run: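 K. pneumoniae KPC2ST258 was given IP as 5×10⁶ cfu in BHI broth. Drugs in saline/PEG400/ethanol (40/20/40) were injected SC at 100 mg/kg/inj at 1, 12 and 24 h post infection. Mice were checked every 12 h for 7 days, n=8–10 per group. Average survival time was compared with vehicle by one-tailed t test.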

Staphylococcus aureus [8] = assay: Antibacterial activity against methicillin-resistant Staphylococcus aureus BAA 1762 infected in Swiss Webster mouse assessed as survival time at 100 mg/kg, sc administered 1 and 25 hrs post infection measured twice a day for 5 days; type: functional
How it was run: (§1)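 Mice made neutropenic with cyclophosphamide 4 days and 1 day before infection. MRSA BAA 1762 was given IP as 0.5 mL of 5×10⁷ cells/mL in BHI. Analogues in water/ethanol, or vancomycin in water, were dosed SC at 100 mg/kg/inj at 1 and 25 h post infection. Survival was checked every 12 h for 5 days, n=6–7 per group. Average survival time was compared with vehicle by one-tailed t test.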

Staphylococcus aureus [9] = assay: Antibacterial activity against methicillin-resistant Staphylococcus aureus BAA 1762 infected in sc dosed Swiss Webster mouse assessed as increase in survival rate administered 1 and 25 hrs post infection measured twice a day for 5 days; type: functional; conditions: BAA 1762, sc; how it was run: as §1
[10] = target: 3-oxoacyl-[acyl-carrier-protein] synthase 2 (Staphylococcus aureus, UniProt Q5TKS0, C165Q); assay: Binding affinity to Staphylococcus aureus FabF C165Q mutant expressed in Escherichia coli BL21 (DE3) PlysS cells by intrinsic tryptophan fluorescence quenching-based fluorimetric method
How it was run: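 Kd by quenching of intrinsic tryptophan fluorescence (excitation 280 nm, emission 337 nm). Inhibitor stocks in DMSO or buffer were titrated into 1 μM His-tag-purified enzyme in 50 mM Tris-HCl, 150 mM NaCl, 1 mM DTT, pH 8.5. mtFabB was expressed in M. smegmatis MC²155; saFabF was expressed in E. coli BL21(DE3) pLysS.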

Staphylococcus aureus [11] = assay: Antibacterial activity against methicillin-resistant Staphylococcus aureus BAA 1762 infected in Swiss Webster mouse assessed as increase in survival rate at 100 mg/kg, sc administered 1 and 25 hrs post infection measured twice a day for 5 days relative to vehicle-treated control; type: functional, organism-based; how it was run: as §1

Row | Molecule | MIC90 [1] | MIC90 (Francisella tularensis) | MIC90 (Staphylococcus aureus [2]) | MIC90 (Staphylococcus aureus [3]) | MIC90 (Yersinia pestis) | Kd [4] | Activity [5] | MIC (Klebsiella pneumoniae [6]) | MSD (Klebsiella pneumoniae [7]) | MIC [5] | MSD (Staphylococcus aureus [8]) | ED50 (Staphylococcus aureus [9]) | Kd [10] | Activity (Staphylococcus aureus [11])
1 | C=C/C(C)=C/[C@@]1(C)SC(=O)C(CCCCc2ccc(Br)cc2)=C1O | 12.5 µg/mL (≈ 30.7 µM) | 2.2 µg/mL (≈ 5.4 µM) | 32 µg/mL (≈ 78.6 µM) | 50 µg/mL (≈ 123 µM) | > 250 µg/mL | 92 µM |  |  |  |  |  |  |  | 
2 | C=C/C(C)=C/[C@@]1(C)SC(=O)C(C(=O)c2ccccc2C(=O)O)=C1O | 50 µg/mL (≈ 145 µM) | 15.9 µg/mL (≈ 46.2 µM) | 32 µg/mL (≈ 92.9 µM) | 32 µg/mL (≈ 92.9 µM) | > 250 µg/mL |  | inactive |  |  |  |  |  |  | 
3 | C=C/C(C)=C/[C@@]1(C)SC(=O)C(C(=O)OC)=C1O | 100 µg/mL (≈ 393 µM) | 58.2 µg/mL (≈ 229 µM) | > 64 µg/mL | > 64 µg/mL | > 250 µg/mL |  | inactive |  |  |  |  |  |  | 
4 | C=C/C(C)=C/[C@@]1(C)SC(=O)C(CCC)=C1O | 25 µg/mL (≈ 105 µM) | 25.8 µg/mL (≈ 108 µM) | > 200 µg/mL | > 200 µg/mL | > 250 µg/mL |  | inactive |  |  |  |  |  |  | 
5 | C=C/C(C)=C/[C@@]1(C)SC(=O)C(CCCCn2cc(CNC(=O)[C@H](O)C(C)(C)CO)nn2)=C1O | > 100 µg/mL | 250 µg/mL (≈ 522 µM) | > 64 µg/mL | > 100 µg/mL | > 250 µg/mL |  |  |  |  |  |  |  |  | 
6 | GENTAMICIN |  |  |  |  |  |  |  | < 1 µg/mL | 6.2 days |  |  |  |  | 
7 | C=C/C(C)=C/[C@@]1(C)SC(=O)C(CCCCc2ccc(Cl)cc2)=C1O | 100 µg/mL (≈ 276 µM) | 1.7 µg/mL (≈ 4.68 µM) | 64 µg/mL (≈ 176 µM) | 50 µg/mL (≈ 138 µM) | > 250 µg/mL |  |  |  |  |  |  |  |  | 
8 | C=C/C(C)=C/[C@@]1(C)SC(=O)C(CCc2ccc(Cl)cc2)=C1O | 100 µg/mL (≈ 299 µM) | 3.1 µg/mL (≈ 9.26 µM) | 64 µg/mL (≈ 191 µM) | 100 µg/mL (≈ 299 µM) | > 250 µg/mL |  | inactive |  |  |  |  |  |  | 
9 | C=C/C(C)=C/[C@@]1(C)SC(=O)C(CC)=C1O | 2.5 µg/mL (≈ 11.1 µM) | 6.9 µg/mL (≈ 30.8 µM) | 150 µg/mL (≈ 669 µM) | 125 µg/mL (≈ 557 µM) | 145 µg/mL (≈ 646 µM) |  |  |  |  | 32 µg/mL (≈ 143 µM) |  |  |  | 
10 | CN[C@H](CC(C)C)C(=O)N[C@H]1C(=O)N[C@@H](CC(N)=O)C(=O)N[C@H]2C(=O)N[C@H]3C(=O)N[C@H](C(=O)N[C@H](C(=O)O)c4cc(O)cc(O)c4-c4cc3ccc4O)[C@H](O)c3ccc(c(Cl)c3)Oc3cc2cc(c3O[C@@H]2O[C@H](CO)[C@@H](O)[C@H](O)[C@H]2O[C@H]2C[C@](C)(N)[C@H](O)[C@H](C)O2)Oc2ccc(cc2Cl)[C@H]1O [VANCOMYCIN] |  |  |  |  |  |  |  |  |  |  | 5 days | < 30 mg/kg |  | 
11 | C=C/C(C)=C/[C@@]1(C)SC(=O)C(CCc2ccc(C)cc2)=C1O |  | 3.4 µg/mL (≈ 10.8 µM) | > 64 µg/mL | > 100 µg/mL | > 250 µg/mL |  |  |  |  |  |  |  |  | 
12 | C=C/C(C)=C/[C@@]1(C)SC(=O)C(C(=O)CCCCCc2ccc(-c3ccccc3)cc2)=C1O | 50 µg/mL (≈ 112 µM) | 0.21 µg/mL (≈ 0.47 µM) | 0.5 µg/mL (≈ 1.12 µM) | 1 µg/mL (≈ 2.24 µM) | > 250 µg/mL | 35.2 µM | inactive |  |  |  |  |  | 33 µM | Active
13 | C=C/C(C)=C/[C@@]1(C)SC(=O)C(CCCCc2ccc(-c3ccccc3)cc2)=C1O | 12.5 µg/mL (≈ 30.9 µM) | 1.9 µg/mL (≈ 4.7 µM) | 16 µg/mL (≈ 39.5 µM) | 25 µg/mL (≈ 61.8 µM) | > 250 µg/mL | 131 µM |  |  |  |  |  |  |  | 
